Assay results pooled from the literature.
Each line is one published result; the experiments were not run side by side.
Target: Insulin receptor (INSR, Homo sapiens, UniProt P06213)

COc1ccc2oc(-c3ccc4nc(N)oc4c3)c/c(=N\c3ccccc3NC(=O)CCN)c2c1  remaining binding (binding; 1 µM): 85%
C[C@H]1CC[C@H](n2c3cnccc3c3cnc(Nc4ccc5c(n4)CCN(C(=O)CO)C5)nc32)CC1  remaining binding (binding; 1 µM): 96%
C1=C/COCc2cc(ccc2OCCN2CCCC2)Nc2nccc(n2)-c2cccc(c2)COC/1  remaining binding (binding; 0.1 µM): 83%
CC#CC(=O)N1CCC[C@H]1c1nc(-c2ccc(C(=O)Nc3ccccn3)cc2)c2c(N)nccn12  inhibition (enzyme activity; inhibitor; 1 µM): 0%
COc1ccc2[nH]c3c4[nH]c5ccc(OC)cc5c4c4c(c3c2c1)C(=O)NC4=O  remaining binding (binding; 1 µM): 66%
CCCCC(=O)Nc1ccc(-c2ccc3ncn(CCC)c(=O)c3c2)cn1  remaining binding (binding; competition with immobilised ligand; 0.5 µM): 100%
C=CC(=O)N1CCC([C@@H]2CCNc3c(C(N)=O)c(-c4ccc(Oc5ccccc5)cc4)nn32)CC1  inhibition (cell-free assay; 1 µM): 0%
N#Cc1ccc(NC(=O)Nc2ccccc2)cc1  remaining binding (cell-free assay; competition with immobilised ligand; 25 µM): 89%
